# Source: ChEMBL document CHEMBL1144150, “A new biflavonoid from Calophyllum panciflorum with antitumor-promoting activity” (J Nat Prod, 1999)
# What was measured:
# Type in all cases: cell-based
# Raji [1] = assay: Antitumor-promoting activity assessed as TPA-induced EBV-early antigen activation in human Raji cells at 32 nmol after 48 hrs relative to TPA; conditions: human gammaherpesvirus 4
# Method in brief: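 Raji cells (EBV genome-carrying lymphoblastoid, nonproducer) in RPMI 1640 with 10% FBS, 1×10⁶/mL, given 4 mM n-butyric acid plus 32 pmol TPA (20 ng/mL) and test compound; 37 °C, CO₂, 48 h. EA-positive cells scored by indirect immunofluorescence using NPC patient sera, ≥500 cells counted, three repeats. Expressed as % of butyric acid+TPA control (100%), mean ± S.D.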
# Raji [2] = assay: Antitumor-promoting activity assessed as TPA-induced EBV-early antigen activation in human Raji cells at 16 nmol after 48 hrs relative to TPA; conditions: human gammaherpesvirus 4
# Raji [3] = assay: Antitumor-promoting activity assessed as TPA-induced EBV-early antigen activation in human Raji cells at 3.2 nmol after 48 hrs relative to TPA; conditions: human gammaherpesvirus 4
# Raji [4] = assay: Antitumor-promoting activity assessed as TPA-induced EBV-early antigen activation in human Raji cells at 0.32 nmol after 48 hrs relative to TPA; conditions: human gammaherpesvirus 4
# [5] = Cytotoxicity against human Raji cells assessed as cell viability at 32 nmol by trypan blue staining; conditions: read-out: Activity
# [6] = Cytotoxicity against human Raji cells assessed as cell viability at 16 nmol by trypan blue staining; conditions: read-out: Activity
# [7] = Cytotoxicity against human Raji cells assessed as cell viability at 3.2 nmol by trypan blue staining; conditions: read-out: Activity
# [8] = Cytotoxicity against human Raji cells assessed as cell viability at 0.32 nmol by trypan blue staining; conditions: read-out: Activity
Compound,Activity (Raji [1]),Activity (Raji [2]),Activity (Raji [3]),Activity (Raji [4]),viability at 32 nmol [5],viability at 16 nmol [6],viability at 3.2 nmol [7],viability at 0.32 nmol [8]
O=C1c2c(O)cc(O)cc2O[C@H](c2ccc(O)cc2)[C@H]1c1c(O)cc(O)c2c1O[C@H](c1ccc(O)cc1)[C@@H](O)C2=O,25.3%,61%,88.2%,95.7%,70%,> 80%,> 80%,> 80%
O=C1C[C@@H](c2ccc(O)c(O)c2)Oc2c1c(O)cc(O)c2[C@H]1C(=O)c2c(O)cc(O)cc2O[C@@H]1c1ccc(O)cc1,–,42.5%,71.3%,90.6%,70%,> 80%,> 80%,> 80%
O=C1c2c(O)cc(O)cc2O[C@H](c2ccc(O)cc2)[C@H]1c1c(O)cc(O)c2c1O[C@H](c1ccc(O)c(O)c1)[C@@H](O)C2=O,28.7%,63.9%,90.3%,100%,70%,> 80%,> 80%,> 80%
O=C1c2c(O)cc(O)cc2O[C@@H](c2ccc(O)cc2)[C@@H]1c1c(O)cc(O)c2c(=O)c(O)c(-c3ccc(O)cc3)oc12 [GARCINIANIN],–,31.4%,69.2%,89.4%,70%,> 80%,> 80%,> 80%
O=C1c2c(O)cc(O)cc2O[C@@H](c2ccc(O)cc2)[C@@H]1c1c(O)cc(O)c2c(=O)c(O)c(-c3ccc(O)c(O)c3)oc12 [PANCIBIFLAVONOL],22.1%,50.2%,75%,94.4%,70%,> 80%,> 80%,> 80%
O=C1C[C@@H](c2ccc(O)cc2)Oc2c1c(O)cc(O)c2[C@H]1C(=O)c2c(O)cc(O)cc2O[C@@H]1c1ccc(O)cc1,19.4%,48.2%,82.9%,100%,70%,> 80%,> 80%,> 80%
O=C1c2c(O)cc(O)cc2O[C@H](c2ccc(O)cc2)[C@H]1c1c(O)cc(O)c2c(=O)cc(-c3ccc(O)c(O)c3)oc12 [MORELLOFLAVONE],–,40.1%,72.6%,91.2%,70%,> 80%,> 80%,> 80%
